# Columns and labels:
# [1] = Aqueous solubility of the compound in 0.1 M sodium phosphate buffer at pH 7.4; type: physicochemical
# How it was run: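 Solubility determined in 0.1 M sodium phosphate buffer, pH 7.4, with 1% DMSO present.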
# [2] = molecular target: T1, Bifunctional epoxide hydrolase 2 (Homo sapiens, UniProt P34913); experiment: Inhibition of recombinant human sEH expressed in baculovirus expression system using CMNPC as substrate preincubated for 5 mins followed by substrate addition measured for 10 mins by fluorescent based assay
# T1 sequence (P34913 whole entry): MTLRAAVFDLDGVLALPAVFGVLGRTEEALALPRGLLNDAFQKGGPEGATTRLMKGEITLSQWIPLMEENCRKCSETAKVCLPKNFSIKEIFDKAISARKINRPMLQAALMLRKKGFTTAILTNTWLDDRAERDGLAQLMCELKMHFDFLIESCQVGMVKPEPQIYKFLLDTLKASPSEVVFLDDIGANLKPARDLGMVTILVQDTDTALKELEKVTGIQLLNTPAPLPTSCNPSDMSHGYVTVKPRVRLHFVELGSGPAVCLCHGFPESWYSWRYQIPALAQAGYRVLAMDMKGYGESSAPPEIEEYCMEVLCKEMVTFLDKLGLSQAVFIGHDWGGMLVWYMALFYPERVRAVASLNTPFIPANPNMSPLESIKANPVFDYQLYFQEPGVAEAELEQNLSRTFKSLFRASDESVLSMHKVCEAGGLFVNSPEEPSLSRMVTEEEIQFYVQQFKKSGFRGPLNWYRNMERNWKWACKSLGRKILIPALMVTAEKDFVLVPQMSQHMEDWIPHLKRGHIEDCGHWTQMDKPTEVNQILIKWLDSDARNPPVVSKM
# How it was run: (§1)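 Kinetic fluorescent assay giving IC50 values; each value is the mean of three separate experiments.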
# [3] = molecular target: T2, Bifunctional epoxide hydrolase 2 (Mus musculus, UniProt P34914); experiment: Inhibition of recombinant mouse sEH expressed in baculovirus expression system using CMNPC as substrate preincubated for 5 mins followed by substrate addition measured for 10 mins by fluorescent based assay; how it was run: as §1
# T2 sequence (P34914 whole entry): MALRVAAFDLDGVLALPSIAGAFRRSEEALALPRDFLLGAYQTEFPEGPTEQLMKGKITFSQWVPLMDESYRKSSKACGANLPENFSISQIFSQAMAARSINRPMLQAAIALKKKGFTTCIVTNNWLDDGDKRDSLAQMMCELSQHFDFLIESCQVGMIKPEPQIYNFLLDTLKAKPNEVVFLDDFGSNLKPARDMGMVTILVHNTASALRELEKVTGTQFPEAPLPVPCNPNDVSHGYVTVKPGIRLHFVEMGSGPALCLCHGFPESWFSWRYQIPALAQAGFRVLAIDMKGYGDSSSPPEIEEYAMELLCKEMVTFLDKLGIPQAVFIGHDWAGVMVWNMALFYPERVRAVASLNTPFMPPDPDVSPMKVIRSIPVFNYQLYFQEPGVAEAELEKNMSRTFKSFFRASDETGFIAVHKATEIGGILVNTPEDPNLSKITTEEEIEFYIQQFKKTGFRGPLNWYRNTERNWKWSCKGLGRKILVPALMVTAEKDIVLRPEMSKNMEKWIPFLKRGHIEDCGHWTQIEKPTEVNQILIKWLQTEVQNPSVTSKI
# [4] = molecular target: T3, Bifunctional epoxide hydrolase 2 (Rattus norvegicus, UniProt P80299); experiment: Inhibition of rat sEH using CMNPC as substrate preincubated for 5 mins followed by substrate addition measured for 10 mins by fluorescent based assay; how it was run: as §1
# T3 sequence (P80299 whole entry): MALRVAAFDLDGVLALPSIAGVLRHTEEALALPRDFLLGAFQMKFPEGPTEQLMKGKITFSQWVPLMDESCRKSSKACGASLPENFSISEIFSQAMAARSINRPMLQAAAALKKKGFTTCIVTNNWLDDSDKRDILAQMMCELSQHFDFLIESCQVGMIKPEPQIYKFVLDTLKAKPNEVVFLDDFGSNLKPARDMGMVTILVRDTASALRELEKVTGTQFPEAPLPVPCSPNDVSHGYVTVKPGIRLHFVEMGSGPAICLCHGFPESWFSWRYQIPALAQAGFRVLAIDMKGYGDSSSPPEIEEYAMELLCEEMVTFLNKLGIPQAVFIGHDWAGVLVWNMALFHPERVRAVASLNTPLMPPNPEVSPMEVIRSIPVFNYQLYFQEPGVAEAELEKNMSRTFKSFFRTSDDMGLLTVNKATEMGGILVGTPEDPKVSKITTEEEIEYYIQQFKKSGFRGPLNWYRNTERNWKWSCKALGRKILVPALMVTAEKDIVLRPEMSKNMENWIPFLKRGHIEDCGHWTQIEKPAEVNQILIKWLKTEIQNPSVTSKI
solubility [1] [µM],IC50 [2] [nM],IC50 [3] [nM],IC50 [4] [nM],SMILES
40 to 50,234,–,–,CC(N=C(S)NCc1ccccc1)C12CC3CC(CC(C3)C1)C2 (stereo not drawn)
50 to 75,–,–,–,O=C(NCCCCNC(=O)NCC12CC3CC(CC(C3)C1)C2)NCC12CC3CC(CC(C3)C1)C2
10 to 25,–,–,–,CC(NC(=O)NCCCCNC(=O)NC(C)C12CC3CC(CC(C3)C1)C2)C12CC3CC(CC(C3)C1)C2 (stereo not drawn)
10 to 25,–,–,–,CC(NC(=O)NCCCCCCCCNC(=O)NC(C)C12CC3CC(CC(C3)C1)C2)C12CC3CC(CC(C3)C1)C2 (stereo not drawn)
5 to 10,–,–,–,O=C(NCCCCCCCCNC(=O)NC1C2CC3CC(C2)CC1C3)NC1C2CC3CC(C2)CC1C3 (stereo not drawn)
5 to 10,–,–,–,O=C(NC12CC3CC(CC(C3)C1)C2)NC12CC3CC(CC(C3)C1)C2
140 to 160,–,–,–,S=C(NCCCCNC(=S)NCC12CC3CC(CC(C3)C1)C2)NCC12CC3CC(CC(C3)C1)C2
80 to 90,152,–,–,CC12CC3CC(C)(C1)CC(NC(=S)NC1C4CC5CC(C4)CC1C5)(C3)C2 (stereo not drawn)
30 to 40,1250,–,–,S=C(Nc1ccc(C23CC4CC(CC(C4)C2)C3)cc1)NC12CC3CC(CC(C3)C1)C2
90 to 100,97.6,74.9,43.3,S=C(NCCCNC(=S)NC12CC3CC(CC(C3)C1)C2)NC12CC3CC(CC(C3)C1)C2
30 to 40,902,–,–,S=C(NCC12CC3CC(CC(C3)C1)C2)NC1C2CC3CC(C2)CC1C3 (stereo not drawn)
150 to 175,159,–,–,Fc1ccc(NC(=S)NCC23CC4CC(CC(C4)C2)C3)cc1
25 to 35,–,–,–,S=C(NCCCCCCCCNC(=S)NC1C2CC3CC(C2)CC1C3)NC1C2CC3CC(C2)CC1C3 (stereo not drawn)
–,1050,–,–,CC12CC3CC(C)(C1)CC(NC(=S)Nc1ccc(Cl)cc1)(C3)C2
100 to 110,987,–,–,S=C(NCCNC(=S)NC12CC3CC(CC(C3)C1)C2)NC12CC3CC(CC(C3)C1)C2
30 to 40,16.1,–,–,CC12CC3CC(C)(C1)CC(NC(=S)NC14CC5CC(CC(C5)C1)C4)(C3)C2
25 to 30,133,–,–,S=C(NCCc1ccccc1)NCC12CC3CC(CC(C3)C1)C2
35 to 45,15.3,59.5,44.4,S=C(NCCCCCCCCCCNC(=S)NC12CC3CC(CC(C3)C1)C2)NC12CC3CC(CC(C3)C1)C2
35 to 45,451,–,–,CC(NC(=S)Nc1cccc(F)c1)C12CC3CC(CC(C3)C1)C2 (stereo not drawn)
100 to 125,15300,–,–,S=C(Nc1ccc(C23CC4CC(CC(C4)C2)C3)cc1)Nc1ccc(C23CC4CC(CC(C4)C2)C3)cc1
60 to 70,14.8,–,–,S=C(NC1C2CC3CC(C2)CC1C3)NC12CC3CC(CC(C3)C1)C2 (stereo not drawn)
80 to 90,21.1,36.2,46.1,S=C(NCCCCCNC(=S)NC12CC3CC(CC(C3)C1)C2)NC12CC3CC(CC(C3)C1)C2
–,34.7,–,–,S=C(Nc1ccc(Cl)cc1)NC12CC3CC(CC(C3)C1)C2
90 to 100,90.8,130,123,S=C(NCCCCNC(=S)NC12CC3CC(CC(C3)C1)C2)NC12CC3CC(CC(C3)C1)C2
175 to 200,551,–,–,CC12CC3CC(C)(C1)CC(NC(=S)Nc1ccc(F)cc1)(C3)C2
30 to 40,11.2,–,–,S=C(NC12CC3CC(CC(C3)C1)C2)NC12CC3CC(CC(C3)C1)C2

solubility [1] [µM],IC50 [2] [nM],IC50 [3] [nM],IC50 [4] [nM],SMILES
60 to 80,52,–,–,S=C(NCCc1ccccc1)NCCC12CC3CC(CC(C3)C1)C2
120 to 130,–,–,–,CC(NC(=S)NCCCCNC(=S)NC(C)C12CC3CC(CC(C3)C1)C2)C12CC3CC(CC(C3)C1)C2 (stereo not drawn)
8 to 12,216,–,–,CC12CC3CC(C)(C1)CC(NC(=S)NCCc1ccccc1)(C3)C2
10 to 15,57400,–,–,CC(NC(=S)Nc1ccc(C23CC4CC(CC(C4)C2)C3)cc1)C12CC3CC(CC(C3)C1)C2 (stereo not drawn)
100 to 120,5330,–,–,S=C(NCCC12CC3CC(CC(C3)C1)C2)Nc1ccc(C23CC4CC(CC(C4)C2)C3)cc1
125 to 150,259,–,–,S=C(NCCC12CC3CC(CC(C3)C1)C2)NC1C2CC3CC(C2)CC1C3 (stereo not drawn)
70 to 80,20.8,–,–,S=C(NCC12CC3CC(CC(C3)C1)C2)NC12CC3CC(CC(C3)C1)C2
70 to 80,7.7,50.6,61.6,S=C(NCCCCCCNC(=S)NC12CC3CC(CC(C3)C1)C2)NC12CC3CC(CC(C3)C1)C2
30 to 40,281,–,–,Fc1cccc(NC(=S)NCC23CC4CC(CC(C4)C2)C3)c1
75 to 100,1080,–,–,CC(NC(=S)Nc1ccc(F)cc1)C12CC3CC(CC(C3)C1)C2 (stereo not drawn)
–,2590,–,–,CC(NC(=S)Nc1ccccc1)C12CC3CC(CC(C3)C1)C2 (stereo not drawn)
40 to 60,1220,–,–,CC12CC3CC(C)(C1)CC(NC(=S)Nc1ccccc1)(C3)C2
120 to 130,–,–,–,CC(NC(=S)NCCCCCCCCNC(=S)NC(C)C12CC3CC(CC(C3)C1)C2)C12CC3CC(CC(C3)C1)C2 (stereo not drawn)
20 to 30,345,–,–,CC(NC(=S)NCCc1ccccc1)C12CC3CC(CC(C3)C1)C2 (stereo not drawn)
70 to 80,2480,–,–,CC12CC3CC(C)(C1)CC(NC(=S)Nc1ccc(C45CC6CC(CC(C6)C4)C5)cc1)(C3)C2
65 to 75,5900,–,–,S=C(NCC12CC3CC(CC(C3)C1)C2)Nc1ccc(C23CC4CC(CC(C4)C2)C3)cc1
30 to 40,7780,–,–,CC(NC(=S)NC1C2CC3CC(C2)CC1C3)C12CC3CC(CC(C3)C1)C2 (stereo not drawn)
10 to 15,58,–,–,CC12CC3CC(C)(C1)CC(NC(=S)NCc1ccccc1)(C3)C2
50 to 60,131,–,–,S=C(NC1C2CC3CC(C2)CC1C3)NC1C2CC3CC(C2)CC1C3 (stereo not drawn)
175 to 200,5940,–,–,S=C(Nc1ccc(C23CC4CC(CC(C4)C2)C3)cc1)NC1C2CC3CC(C2)CC1C3 (stereo not drawn)
–,60.3,–,–,CC(NC(=S)NC12CC3CC(CC(C3)C1)C2)C12CC3CC(CC(C3)C1)C2 (stereo not drawn)
80 to 90,160,–,–,Fc1cccc(NC(=S)NCCC23CC4CC(CC(C4)C2)C3)c1
50 to 60,58,–,–,CC12CC3CC(C)(C1)CC(NC(=S)Nc1cccc(F)c1)(C3)C2
40 to 50,9.8,1170,374,S=C(NCCCCCCCCNC(=S)NC12CC3CC(CC(C3)C1)C2)NC12CC3CC(CC(C3)C1)C2
125 to 150,148,–,–,Fc1ccc(NC(=S)NCCC23CC4CC(CC(C4)C2)C3)cc1
–,50200,–,–,CCC(CC12CC3CC(CC(C3)C1)C2)NC(=S)Nc1ccccc1 (stereo not drawn)

SMILES,solubility [1] [µM],IC50 [2] [nM],IC50 [3] [nM],IC50 [4] [nM]
S=C(NCCc1ccccc1)NC1C2CC3CC(C2)CC1C3 (stereo not drawn),20 to 30,8.2,108,78.3
S=C(NCc1ccccc1)NC1C2CC3CC(C2)CC1C3 (stereo not drawn),65 to 75,34,61,60.3
S=C(Nc1ccccc1)NC1C2CC3CC(C2)CC1C3 (stereo not drawn),70 to 80,229,408,356
S=C(NCCCCCCCNC(=S)NC12CC3CC(CC(C3)C1)C2)NC12CC3CC(CC(C3)C1)C2,70 to 80,7.2,47.3,35.3

# Source: ChEMBL document CHEMBL4118216, “Adamantyl thioureas as soluble epoxide hydrolase inhibitors” (Bioorg Med Chem Lett, 2018)
